# According to publication PMC11215724 (Journal of Medicinal Chemistry, 2024):
# Key:
# [1] = Mouse pharmacokinetics; format: in vivo; conditions: single I.V. 3 mg/kg or P.O. 10 mg/kg
# In short: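 Single dose to mice, either intravenous at 3 mg/kg or oral at 10 mg/kg. Three animals per time point. Plasma concentration–time profiles were used for observed and calculated PK parameters. Animals were watched for treatment-related toxicological signs throughout.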
# [2] = starting compounds; cited from earlier work
# [3] = Aggregation by NMR; format: physicochemical; conditions: Tris buffer
# In short: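 Compound aggregation checked by WaterLOGSY in the NMR binding-assay buffer at three theoretical concentrations, with 200 μM 4-trifluoromethyl benzoic acid as internal reference. Solubility was checked in PBS and Tris buffer by ¹H 1D spectra. Data were processed with 2 Hz exponential line broadening before Fourier transformation.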
# [4] = Stability in DMSO; format: physicochemical
# [5] = test system: WM3248; assay: Cell viability assay, WM3248 melanoma cell line; format: cell-based; conditions: WM3248 cells
# [6] = test system: A375; assay: Cell viability assay, A375 melanoma cell line; format: cell-based; conditions: A375 cells
# [7] = test system: SKMel3; assay: Cell viability assay, SKMel3 melanoma cell line; format: cell-based; conditions: read-out: IC50 SKMel3; SKMel3 cells
# [8] = test system: SKM28, SKMel3, WM3248, A375, SW480; assay: Cell viability assay, all five cancer cell lines together; format: cell-based
molecule,measurement,setting,value
"COc1ccc(Nc2nc(-c3ccccc3)cc(C3CCNCC3)n2)cc1OC [Compound 15, N-(3,4-Dimethoxyphenyl)-4-phenyl-6-(piperidin-4-yl)pyrimidin-2-amine]",tolerability during the PK studies,[1],well tolerated by all animals
FC(F)(F)c1cccc(Nc2cc(-c3ccccc3)nc(C3CCNCC3)n2)c1 [ARN25062],aggregation by NMR at 100 μM,[2],showed aggregation
"Cn1ccc2ccc(Nc3cc(-c4ccccc4)nc(C4CCNCC4)n3)cc21 [Compound 25, 1-Methyl-N-(6-phenyl-2-(piperidin-4-yl)pyrimidin-4-yl)-1H-indol-6-amine]",aggregation by NMR (50 μM),[3],showed aggregation
"FC(F)(F)c1cccc(Nc2nc(C3=CCNCC3)nc(-c3ccsc3)n2)c1 [Compound 11, 4-(1,2,3,6-Tetrahydropyridin-4-yl)-6-(thiophen-3-yl)-N-(3-(trifluoromethyl)phenyl)-1,3,5-triazin-2-amine]",stability in DMSO,[4],slight instability in DMSO
"FC(F)(F)c1cc(Nc2nc(-c3ccccc3)cc(C3CCNCC3)n2)ccn1 [Compound 20, 4-Phenyl-6-(piperidin-4-yl)-N-(2-(trifluoromethyl)pyridin-4-yl)pyrimidin-2-amine]",tolerability during the PK studies,[1],well tolerated by all animals
"4-(1-Methyl-1H-imidazol-5-yl)-6-(piperidin-4-yl)-N-(3-(trifluoromethyl)phenyl)-1,3,5-triazin-2-amine [Compound 8]",decrease of activity on WM3248 compared to 1,[5],~10 fold
same,effect on A375 (in words),[6],annihilating the effect on A375
same,IC50,[6]; read-out: IC50 A375,> 100 µM
"4-(Piperidin-4-yl)-6-(pyrrolidin-2-yl)-N-(3-(trifluoromethyl)phenyl)-1,3,5-triazin-2-amine [Compound 10]",IC50,[7],> 100 µM
same,antiproliferative activity in the cancer cell lines (in words),[8],complete loss of activity
CN(C)c1cccc(Nc2cc(-c3ccccc3)nc(C3CCNCC3)n2)c1 [ARN22089],aggregation by NMR at 100 μM,[2],showed aggregation
